Assay [1] can be described thus: Percentage of nitric oxide released by the compound when incubated in phosphate buffer solution at pH 7.4, 37 degree C for 1.5 h. The format is functional. Summed up: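 The compound was incubated in PBS at pH 7.4 and 37 °C for 1.5 h. Nitric oxide was quantified as nitrite by the Griess reaction. Release is expressed as percent of a theoretical maximum of 2 mol NO per mol compound, SEM, n = 3.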

Another assay deals with Rattus norvegicus. As to the kind of experiment: In vivo antiinflammatory activity after 3 hr of oral administration was determined using rat carrageenan induced paw edema model. It is filed as functional. The note with it: read-out: ID50 (the source's name). Summed up: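 Carrageenan-induced foot paw edema in rats, with the test compound and reference drugs given orally. Activity is expressed as ID50 in mg/kg.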

Assay [2] in a line: Percentage of nitric oxide released upon incubation in the presence of guinea pig serum in PBS pH 7.4, 37 degree C for 1.5 h. The format is functional. Also on record: concentration or dose not given beside the values. Summed up: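 Test compound (2.0 × 10-4 mmol) was incubated with 260 µL guinea pig serum in PBS at pH 7.4, 37 °C, for 1.5 h. Nitrite was determined by the Griess reaction. Release is given as percent of a theoretical maximum of 2 mol NO per mol compound, SEM, n = 3.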

Assay [3] is described as follows: Percentage of nitric oxide released upon incubation in the presence of pig liver esterase in phosphate buffer solution at pH 7.4, 37 degree C for 1.5 h. It is filed as functional. The procedure, abridged: (§1)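 Pig liver esterase was added at 2 equiv (1 mol compound : 2 mol esterase) in PBS at pH 7.4, 37 °C, 1.5 h. Nitrite from NO was measured by the Griess reaction. Release is given as percent of a theoretical 2 mol NO per mol compound, SEM, n = 3.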

Assay [4] concerns the target T1, Prostaglandin G/H synthase 1 (Ovis aries, UniProt P05979).
T1 sequence (P05979 whole entry): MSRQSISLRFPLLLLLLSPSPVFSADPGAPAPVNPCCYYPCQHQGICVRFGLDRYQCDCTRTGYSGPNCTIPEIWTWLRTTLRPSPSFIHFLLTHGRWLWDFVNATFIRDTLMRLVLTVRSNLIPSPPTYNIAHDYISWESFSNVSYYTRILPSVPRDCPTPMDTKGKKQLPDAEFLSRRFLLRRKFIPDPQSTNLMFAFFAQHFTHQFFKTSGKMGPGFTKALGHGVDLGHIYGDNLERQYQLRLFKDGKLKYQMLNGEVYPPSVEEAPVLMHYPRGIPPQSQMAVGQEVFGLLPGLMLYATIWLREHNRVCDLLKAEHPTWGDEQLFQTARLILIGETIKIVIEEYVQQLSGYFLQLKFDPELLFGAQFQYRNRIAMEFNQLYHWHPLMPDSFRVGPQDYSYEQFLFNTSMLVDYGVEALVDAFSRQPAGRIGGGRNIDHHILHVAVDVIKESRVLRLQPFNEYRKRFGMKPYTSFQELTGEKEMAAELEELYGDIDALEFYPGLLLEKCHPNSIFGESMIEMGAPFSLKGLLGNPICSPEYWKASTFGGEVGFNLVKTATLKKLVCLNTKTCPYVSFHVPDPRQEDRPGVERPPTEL
The assay is described as follows: In vitro inhibitory concentration against COX-1 enzyme.

Assay [5] in a line: Percentage of nitric oxide released by the compound when incubated in the presence of pig liver esterase in phosphate buffer solution at pH 7.4, 37 degree C for 1.5 h. It is filed as functional. The procedure, abridged: as §1

SMILES strings stand for the structures.

Regarding `CN(C)/[N+]([O-])=N/O`, in assay [1], the Activity amounted to 95.2%.

With `COc1ccc2c(c1)c(CC(=O)OCO/N=[N+](\[O-])N(C)C)c(C)n2C(=O)c1ccc(Cl)cc1`, the ED50 in the assay on Rattus norvegicus was determined as 5.9 mg/kg. The Activity in assay [2] is 86.3%; in assay [3], 16.9%; in assay [1], 14.3%. This compound showed a concentration for half-maximal inhibition (IC50) in assay [4] of over 100 µM.

On to `CC(=O)Oc1ccccc1C(=O)OCO/N=[N+](\[O-])N1CCCC1`, for which the ED50 in the assay with Rattus norvegicus stood at 182 mg/kg. Moreover, the Activity in assay [5] came out at 18.5%; in assay [2] it was 88.9%; in assay [1], 14.8%. For the same compound, the IC50 in assay [4] is over 100 µM.

For the compound `CC(=O)Oc1ccccc1C(=O)OCO/N=[N+](\[O-])N(C)C`, in the assay with Rattus norvegicus, the ED50 came out at 151 mg/kg. For the same compound, the Activity worked out at 81.6% in assay [2], 19.1% in assay [3] and 15.4% in assay [1]. The compound further yielded an IC50 in assay [4] of over 100 µM.

On to `COc1ccc2c(c1)c(CC(=O)OCO/N=[N+](\[O-])N1CCCC1)c(C)n2C(=O)c1ccc(Cl)cc1`, for which, in the assay on Rattus norvegicus, the ED50 came to 10.7 mg/kg. For the same compound, the Activity was 89.1% in assay [2], 16.3% in assay [3] and 15.1% in assay [1]. In addition, the IC50 in assay [4] is over 100 µM.

As to `CC(C)Cc1ccc(C(C)C(=O)O)cc1` (centres undefined) [IBUPROFEN], the ED50 in the assay with Rattus norvegicus was 67.4 mg/kg.

Take `CC(C)Cc1ccc(C(C)C(=O)OCO/N=[N+](\[O-])N(C)C)cc1` (centres undefined): the ED50 in the assay with Rattus norvegicus is 62.3 mg/kg. The Activity in assay [2] came out at 93.6%; in assay [3] it was 17.3%; in assay [1] it was 16.1%. This compound had an IC50 in assay [4] of over 100 µM.

Take `COc1ccc2c(c1)c(CC(=O)O)c(C)n2C(=O)c1ccc(Cl)cc1` [INDOMETHACIN]: in the assay on Rattus norvegicus, the ED50 is 4.2 mg/kg.

On to `CC(C)Cc1ccc(C(C)C(=O)OCO/N=[N+](\[O-])N2CCCC2)cc1` (centres undefined), for which the ED50 in the assay on Rattus norvegicus was 66.8 mg/kg. In addition, the Activity in assay [2] worked out at 89.2%; in assay [3], 16.3%; in assay [1], 14.9%. This compound came in with an IC50 in assay [4] of over 100 µM.

Take `[O-]/[N+](=N\O)N1CCCC1`: the Activity in assay [1] was determined as 94%.
